According to publication PMC9085298 (RSC Advances, 2018):
≈ marks a conversion by molar mass, not a printed value.

Legend:
[1] = tested on: Staphylococcus aureus (ATCC 29213); assay: MIC80 by broth microdilution; format: cell-based; conditions: for MIC80: Staphylococcus aureus, ATCC29213, read-out: Bacteria MIC80 S. aureus (29213); for Bacteria MIC80 S. aureus (29213): concentration inhibiting growth ≥80% vs vehicle, 16–24 h, 35 °C
Method in brief: (§1)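 CLSI broth microdilution in cation-adjusted Mueller–Hinton II broth with a 1.5-fold test-compound dilution series. Overnight culture adjusted to 5 × 10^5 CFU mL−1 final. Incubated 16–24 h at 35 °C ± 2 °C, then growth read by absorbance (OD600). MIC80 is the concentration giving ≥80% growth inhibition versus vehicle-treated cultures. Each value is the average of at least two independent determinations.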

[2] = tested on: Escherichia coli (ATCC 35218); assay: MIC80 by broth microdilution; format: cell-based; conditions: for MIC80: Escherichia coli, ATCC35218, read-out: Bacteria MIC80 E. coli (35218)
Method in brief: as §1

[3] = tested on: Acinetobacter baumannii (from a patient); assay: MIC80 by broth microdilution; format: cell-based; conditions: for MIC80: Acinetobacter baumannii, read-out: Bacteria MIC80 A. baumannii (from a patient)
Method in brief: as §1

[4] = tested on: C. neoformans var grubii, KN99 (serotype A, MATα); assay: Inhibition of C. neoformans growth; format: cell-based, Cryptococcus neoformans
Method in brief: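 Test compound 0.19–50 μM, 48 h at 35 °C, density read at OD650. Growth expressed as % of DMSO-only cells. MIC80 is the minimal concentration inhibiting 80% growth versus vehicle. Triplicates; average of ≥2 independent assays.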

[5] = Neutral red cytotoxicity assay; format: cell-based; conditions: human, HepDES19 cells (hepatoblastoma cells)
Method in brief: (§2)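 HepDES19 cells seeded at 1.0 × 10^4/well in DMEM with 10% FBS, 1% penicillin/streptomycin, 1% nonessential amino acids and 1% glutamine. Test compound (1% DMSO final) added 48 h after plating, triplicate per concentration, and incubated 72 h. Viability measured by neutral red uptake. CC50 is 50% inhibition versus vehicle control, from a 4-variable slope fit of log-transformed data.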

[6] = MTS cytotoxicity assay; format: cell-based; conditions: human, HepDES19 cells (hepatoblastoma cells)
Method in brief: (§3)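 HepDES19 cells seeded at 1.0 × 10^4/well in DMEM with 10% FBS, 1% penicillin/streptomycin, 1% nonessential amino acids and 1% glutamine. Test compound in medium (1% DMSO final) added 48 h after plating, triplicate per concentration. After 72 h, MTS added for 90 min; absorbance at 490 nm. CC50 is 50% viability loss versus untreated cells, from a variable-slope log[inhibitor]–response fit.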

[7] = tested on: HepDES19 cells; assay: Neutral red cytotoxicity assay; format: cell-based; conditions: read-out: CC50 (neutral red); HepDES19 cells, 72 h, lysosomal function
Method in brief: as §2

[8] = tested on: HepDES19 cells; assay: MTS cytotoxicity assay; format: cell-based; conditions: read-out: CC50 (MTS); HepDES19 cells, 72 h, mitochondrial function
Method in brief: as §3

[9] = tested on: Pseudomonas aeruginosa (ATCC 27853); assay: MIC80 by broth microdilution; format: cell-based; conditions: concentration inhibiting growth ≥80% vs vehicle; 16–24 h, 35 °C
Method in brief: as §1

[10] = concentration inhibiting growth ≥80% vs vehicle, 16–24 h, 35 °C

Row | MIC80 [1] [µM] | MIC80 [2] [µM] | MIC80 [3] [µM] | Bacteria MIC80 S. aureus (29213) [1] [µM] | C. neoformans MIC80 ([4]; minimal concentration inhibiting 80% of growth, 48 h, 35 °C, YNB-02 + 1% DMSO) [µM] | Bacteria MIC80 E. coli (35218) [2, 10] [µM] | Bacteria MIC80 A. baumannii (from a patient) [3, 10] [µM] | Bacteria MIC80 P. aeruginosa (27853) [9] [µM] | Molecule | fold less activity against C. neoformans ([4]; relative to hydroxy tropolone 2) [fold] | CC50 at 72 h [5] [µM] | CC50 at 72 h [6] [µM] | CC50 [7] [µM] | CC50 [8] [µM] | fold increase in antibacterial activity against S. aureus ([1]; relative to natural product 2) [fold]
1 | > 100 | > 100 | > 100 | – | – | – | – | – | CC(C)c1cccc(=S)c(O)c1 [Compound 10, 2-Hydroxy-4-isopropylcyclohepta-2,4,6-triene-1-thione] | > 2 | 39.7 | 95 | – | – | –
2 | – | – | – | 16 | 24 | – | – | – | 7-Hydroxy-3-isopropylcyclohepta-2,4,5-triene-1-thione [Compound 11] | – | – | – | 30.4 | 64.2 | –
3 | 8.8 (≈ 2.8 µg/mL) | > 100 | > 100 | – | – | – | – | – | Cc1ccc(S(=O)(=O)Oc2cc(C(C)C)cccc2=O)cc1 [Compound 9, 4-(1-Methylethyl)-2-[[(4-methylphenyl)sulfonyl]oxy]-2,4,6-cycloheptatrien-1-one] | – | 19.5 | 34.2 | – | – | 8
4 | > 100 | > 100 | > 100 | >100 | – | >100 | >100 | >100 | Cc1ccc(S(=O)(=O)Oc2cccc(C(C)C)cc2=O)cc1 [Compound 8, 6-(1-Methylethyl)-2-[[(4-methylphenyl)sulfonyl]oxy]-2,4,6-cycloheptatrien-1-one] | – | 31.8 | 33.6 | – | – | –
